The source of these data is ChEMBL document CHEMBL3120078, “Benzofuran derivatives as a novel class of inhibitors of mTOR signaling” (Eur J Med Chem, 2014).

Assay [1] has as its target T1, RAC-alpha serine/threonine-protein kinase (Homo sapiens, UniProt P31749). As to the kind of experiment: Binding affinity to Akt in human SQ20B cells after 10 to 12 hrs by pull down assay. In kind it is cell-based.
The target of assay [2] is Regulatory-associated protein of mTOR (Homo sapiens) (UniProt Q8N122). The assay is described as follows: Binding affinity to raptor in human SQ20B cells after 10 to 12 hrs by pull down assay. In kind it is cell-based.
Regulatory-associated protein of mTOR (Homo sapiens), sequence (Q8N122 whole entry): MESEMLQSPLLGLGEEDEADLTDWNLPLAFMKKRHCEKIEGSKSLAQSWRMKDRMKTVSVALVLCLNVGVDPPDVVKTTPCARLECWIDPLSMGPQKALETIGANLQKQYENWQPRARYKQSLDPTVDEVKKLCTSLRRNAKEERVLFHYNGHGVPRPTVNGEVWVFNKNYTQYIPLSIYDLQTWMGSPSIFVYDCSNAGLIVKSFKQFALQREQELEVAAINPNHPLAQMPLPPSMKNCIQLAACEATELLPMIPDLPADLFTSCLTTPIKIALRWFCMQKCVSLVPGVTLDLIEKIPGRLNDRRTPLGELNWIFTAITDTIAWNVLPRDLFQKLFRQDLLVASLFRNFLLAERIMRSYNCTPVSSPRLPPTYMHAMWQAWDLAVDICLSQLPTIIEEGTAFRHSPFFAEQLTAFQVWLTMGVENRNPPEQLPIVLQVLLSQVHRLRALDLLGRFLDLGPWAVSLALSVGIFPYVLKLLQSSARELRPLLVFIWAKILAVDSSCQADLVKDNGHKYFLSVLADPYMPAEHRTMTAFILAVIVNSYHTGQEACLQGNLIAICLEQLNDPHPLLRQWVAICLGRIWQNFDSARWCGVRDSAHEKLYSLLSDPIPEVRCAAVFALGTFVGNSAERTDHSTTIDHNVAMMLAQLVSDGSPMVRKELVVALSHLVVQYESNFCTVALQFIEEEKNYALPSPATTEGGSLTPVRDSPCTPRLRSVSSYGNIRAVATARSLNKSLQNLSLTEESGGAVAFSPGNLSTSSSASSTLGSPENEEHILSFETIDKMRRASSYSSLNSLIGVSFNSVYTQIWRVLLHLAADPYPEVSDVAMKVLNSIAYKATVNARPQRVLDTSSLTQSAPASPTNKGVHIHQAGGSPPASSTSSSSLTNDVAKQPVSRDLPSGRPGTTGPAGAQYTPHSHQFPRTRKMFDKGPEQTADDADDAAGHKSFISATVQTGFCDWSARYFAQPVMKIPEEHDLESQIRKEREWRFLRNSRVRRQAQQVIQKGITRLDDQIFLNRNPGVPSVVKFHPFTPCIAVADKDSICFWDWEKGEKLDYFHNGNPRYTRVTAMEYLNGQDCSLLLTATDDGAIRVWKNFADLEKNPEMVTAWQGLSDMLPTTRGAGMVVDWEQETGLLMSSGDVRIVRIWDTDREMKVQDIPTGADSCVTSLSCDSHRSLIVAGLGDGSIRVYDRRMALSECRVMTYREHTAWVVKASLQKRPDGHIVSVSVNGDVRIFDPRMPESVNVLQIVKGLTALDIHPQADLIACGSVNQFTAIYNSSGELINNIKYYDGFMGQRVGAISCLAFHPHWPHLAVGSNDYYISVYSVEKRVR
For assay [3], the system named is SQ20B. The assay is described as follows: Binding affinity to PI3K in human SQ20B cells after 10 to 12 hrs by pull down assay. In kind it is cell-based.
Assay [4] has as its target T2, mTORC1 (Homo sapiens) (UniProt P42345+Q8N122+Q9BVC4). As to the kind of experiment: Inhibition of mTORC1 in human SQ20B cells assessed as inhibition of S6 ribosomal protein phosphorylation after 10 to 12 hrs by pull down assay. In kind it is cell-based.
The target in assay [5] is Rapamycin-insensitive companion of mTOR (Homo sapiens) (UniProt Q6R327). The assay is described as follows: Binding affinity to rictor in human SQ20B cells after 10 to 12 hrs by pull down assay. In kind it is cell-based.
Rapamycin-insensitive companion of mTOR (Homo sapiens), sequence (Q6R327 whole entry): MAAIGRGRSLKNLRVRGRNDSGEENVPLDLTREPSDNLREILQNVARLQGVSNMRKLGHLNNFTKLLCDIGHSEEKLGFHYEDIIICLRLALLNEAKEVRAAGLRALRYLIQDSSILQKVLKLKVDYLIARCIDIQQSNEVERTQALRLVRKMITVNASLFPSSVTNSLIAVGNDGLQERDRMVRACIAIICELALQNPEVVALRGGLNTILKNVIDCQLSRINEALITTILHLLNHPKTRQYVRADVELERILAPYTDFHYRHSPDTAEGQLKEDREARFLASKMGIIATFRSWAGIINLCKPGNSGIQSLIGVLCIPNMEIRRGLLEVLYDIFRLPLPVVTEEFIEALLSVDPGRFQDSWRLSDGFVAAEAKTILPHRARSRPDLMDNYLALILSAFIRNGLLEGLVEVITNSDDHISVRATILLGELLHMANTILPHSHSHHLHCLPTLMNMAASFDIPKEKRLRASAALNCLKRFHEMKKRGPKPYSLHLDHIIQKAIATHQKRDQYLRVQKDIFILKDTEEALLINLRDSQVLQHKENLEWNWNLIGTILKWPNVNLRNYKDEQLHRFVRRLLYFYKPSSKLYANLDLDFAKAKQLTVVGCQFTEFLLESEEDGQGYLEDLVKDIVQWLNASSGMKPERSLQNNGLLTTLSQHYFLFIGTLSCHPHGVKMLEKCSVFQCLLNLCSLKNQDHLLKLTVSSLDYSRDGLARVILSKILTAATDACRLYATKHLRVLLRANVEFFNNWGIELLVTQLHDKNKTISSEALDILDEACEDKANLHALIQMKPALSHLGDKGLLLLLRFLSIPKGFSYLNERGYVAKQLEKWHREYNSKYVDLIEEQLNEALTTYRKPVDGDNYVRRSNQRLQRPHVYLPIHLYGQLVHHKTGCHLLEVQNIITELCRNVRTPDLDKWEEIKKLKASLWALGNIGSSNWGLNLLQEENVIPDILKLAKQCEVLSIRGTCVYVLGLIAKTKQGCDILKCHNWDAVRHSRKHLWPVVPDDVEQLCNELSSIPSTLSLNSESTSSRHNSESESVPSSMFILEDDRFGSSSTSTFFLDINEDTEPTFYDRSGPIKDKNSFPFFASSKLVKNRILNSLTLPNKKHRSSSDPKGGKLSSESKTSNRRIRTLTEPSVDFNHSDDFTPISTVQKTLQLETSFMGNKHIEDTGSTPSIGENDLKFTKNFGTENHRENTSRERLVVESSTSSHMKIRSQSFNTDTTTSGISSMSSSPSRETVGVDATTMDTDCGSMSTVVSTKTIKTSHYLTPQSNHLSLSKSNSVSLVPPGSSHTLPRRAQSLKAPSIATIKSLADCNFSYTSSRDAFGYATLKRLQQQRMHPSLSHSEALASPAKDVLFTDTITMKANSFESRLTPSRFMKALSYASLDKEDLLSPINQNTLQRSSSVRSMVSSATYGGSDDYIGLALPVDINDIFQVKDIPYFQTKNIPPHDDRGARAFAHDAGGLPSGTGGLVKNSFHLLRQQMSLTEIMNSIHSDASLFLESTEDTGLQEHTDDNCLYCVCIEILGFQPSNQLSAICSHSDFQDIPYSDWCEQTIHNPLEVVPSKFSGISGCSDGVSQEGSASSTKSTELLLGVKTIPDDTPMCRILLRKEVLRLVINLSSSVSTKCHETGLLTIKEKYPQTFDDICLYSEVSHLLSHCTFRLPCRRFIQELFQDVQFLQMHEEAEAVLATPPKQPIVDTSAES
The target of assay [6] is Serine/threonine-protein kinase mTOR (Homo sapiens) (UniProt P42345). As to the kind of experiment: Binding affinity to mTOR in human SQ20B cells after 10 to 12 hrs by pull down assay. In kind it is cell-based.
Assay [7] concerns the target T2, mTORC1 (Homo sapiens). The assay is described as follows: Inhibition of mTORC1 in human SQ20B cells assessed as AKT phosphorylation after 10 to 12 hrs by pull down assay. In kind it is cell-based.
Assay [8] concerns the target T3, 3-phosphoinositide-dependent protein kinase 1 (Homo sapiens) (UniProt O15530).
T3 sequence (whole entry): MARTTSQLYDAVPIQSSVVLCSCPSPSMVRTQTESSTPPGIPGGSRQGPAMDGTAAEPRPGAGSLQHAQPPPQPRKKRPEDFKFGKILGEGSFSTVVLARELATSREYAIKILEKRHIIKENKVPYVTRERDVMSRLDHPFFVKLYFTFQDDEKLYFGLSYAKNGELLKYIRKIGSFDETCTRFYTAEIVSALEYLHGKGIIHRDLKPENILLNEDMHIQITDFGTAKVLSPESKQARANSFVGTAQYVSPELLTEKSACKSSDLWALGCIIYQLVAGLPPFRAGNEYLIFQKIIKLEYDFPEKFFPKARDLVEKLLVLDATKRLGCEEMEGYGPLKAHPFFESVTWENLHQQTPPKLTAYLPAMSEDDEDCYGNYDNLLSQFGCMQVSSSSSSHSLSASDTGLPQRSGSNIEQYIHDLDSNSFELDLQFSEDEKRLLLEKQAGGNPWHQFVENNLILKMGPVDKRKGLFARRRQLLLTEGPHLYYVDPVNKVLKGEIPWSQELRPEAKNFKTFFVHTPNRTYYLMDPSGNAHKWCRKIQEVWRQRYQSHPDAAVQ
The assay is described as follows: Binding affinity to PDK1 in human SQ20B cells after 10 to 12 hrs by pull down assay. In kind it is cell-based.

The test system of assay [9] is SQ20B. The assay is described as follows: Cytotoxicity against human SQ20B cells after 72 hrs by MTT assay. In kind it is functional, cell-based. In short, it runs like this: (§1)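 Cells grown in RPMI with 10% FCS, 2 mM glutamine and antibiotics at 37 °C, 5% CO2, seeded at 2 × 10³ cells/well. Treated 72 h, then MTT 0.4 mg/ml for 4 h at 37 °C. Formazan dissolved in DMSO, absorbance read at 560 nm. Untreated wells and cell-free wells as controls. IC50 taken from dose–response curves.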

The next assay relates to HOP-92. The assay is described as follows: Cytotoxicity against human HOP92 cells after 72 hrs by MTT assay. In kind it is functional, cell-based. Conditions: HOP-92, 72 h. For orientation: Tetrazolium dyes change colour on reduction, which living cells bring about.
A short description of assay [10]: Cytotoxicity against human 786-O cells. In kind it is functional, cell-based. Conditions: 786-0.
Assay [11] concerns the target T1, RAC-alpha serine/threonine-protein kinase. The assay is described as follows: Inhibition of Akt/mTOR in human 786-O cells assessed as inhibition of nuclear export of transcription factor FOXO1a. In kind it is cell-based.
The next assay has as its system HCC 2998. As to the kind of experiment: Cytotoxicity against human HCC2998 cells after 72 hrs by MTT assay. In kind it is functional, cell-based. Conditions: HCC 2998, 72 h.
Assay [12] can be described thus: Cytotoxicity against human ColoR cells after 72 hrs by MTT assay. In kind it is functional, cell-based. The procedure, abridged:
as §1

Another assay has as its system DU-145. As to the kind of experiment: Cytotoxicity against human DU145 cells after 72 hrs by MTT assay. In kind it is functional, cell-based. Conditions: DU-145, 72 h.
Another assay relates to OVCAR-3. The assay is described as follows: Cytotoxicity against human OVCAR3 cells after 72 hrs by MTT assay. In kind it is functional, cell-based. Conditions: OVCAR-3, 72 h.
For another assay, the system named is HCT-116. As to the kind of experiment: Cytotoxicity against human HCT116 cells after 72 hrs by MTT assay. Conditions: HCT-116, 72 h. In kind it is functional, cell-based. In short, it runs like this:
as §1

In the next assay the test system is CAKI-1. The assay is described as follows: Cytotoxicity against human Caki1 cells after 72 hrs by MTT assay. In kind it is functional, cell-based. Conditions: CAKI-1, 72 h.
Another assay relates to HOP-62. As to the kind of experiment: Cytotoxicity against human HOP62 cells after 72 hrs by MTT assay. In kind it is functional, cell-based. Conditions: HOP-62, 72 h. In short, it runs like this: as §1
The nature of assay [13]: Cytotoxicity against human SKHEP1 cells after 72 hrs by MTT assay. Conditions: SK-HEP1, 72 h. In kind it is functional, cell-based.
Another assay relates to HT-29. As to the kind of experiment: Cytotoxicity against human HT-29 cells after 72 hrs by MTT assay. Conditions: HT-29, 72 h. In kind it is functional, cell-based. The procedure, abridged:
as §1

A further assay deals with COLO 205. As to the kind of experiment: Cytotoxicity against human COLO205 cells after 72 hrs by MTT assay. In kind it is functional, cell-based. Conditions: COLO 205, 72 h. In short, it runs like this: as §1

Molecules are shown by their SMILES. Active and inactive are the calls of the source. The calls are words filed in the database; no cut-off is given here. Where only a bound is given, the exact number is not on record here.

T2 sequence (Q8N122 whole entry, looked up, other chains not shown): as the sequence (Q8N122 whole entry) above
T2 sequence (Q9BVC4 whole entry, looked up, other chains not shown): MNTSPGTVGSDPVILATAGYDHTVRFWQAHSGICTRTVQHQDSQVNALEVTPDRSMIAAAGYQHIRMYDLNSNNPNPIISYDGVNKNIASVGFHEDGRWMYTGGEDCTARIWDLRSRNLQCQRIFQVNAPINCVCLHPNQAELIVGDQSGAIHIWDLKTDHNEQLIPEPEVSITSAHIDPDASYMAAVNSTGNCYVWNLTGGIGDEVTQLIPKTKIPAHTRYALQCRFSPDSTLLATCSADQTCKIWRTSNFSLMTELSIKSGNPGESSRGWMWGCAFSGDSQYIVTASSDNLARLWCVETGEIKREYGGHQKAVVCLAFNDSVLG
T1 sequence (P31749 whole entry): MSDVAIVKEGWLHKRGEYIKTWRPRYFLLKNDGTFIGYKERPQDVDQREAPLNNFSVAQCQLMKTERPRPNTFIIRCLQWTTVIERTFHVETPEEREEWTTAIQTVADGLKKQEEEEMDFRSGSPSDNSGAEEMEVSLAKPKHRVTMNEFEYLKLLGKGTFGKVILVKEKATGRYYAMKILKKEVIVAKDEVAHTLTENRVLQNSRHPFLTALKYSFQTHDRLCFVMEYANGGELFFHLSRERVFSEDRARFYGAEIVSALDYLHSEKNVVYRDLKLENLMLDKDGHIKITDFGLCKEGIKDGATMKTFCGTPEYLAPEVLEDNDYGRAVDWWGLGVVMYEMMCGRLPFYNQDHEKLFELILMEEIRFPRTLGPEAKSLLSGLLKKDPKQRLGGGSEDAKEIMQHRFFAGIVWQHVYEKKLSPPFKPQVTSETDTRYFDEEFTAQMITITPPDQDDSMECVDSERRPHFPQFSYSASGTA

As to `O=C(CCC(=O)ON1C(=O)CCC1=O)NCCNC(=O)COC(=O)NCCOCCOCCOCCOCCOCCOCCNC(=O)C1CCN(C2CCN(Cc3c(O)ccc4oc(-c5ccccc5)cc34)CC2)CC1`, the outcome (in assay [1]; in [2]; with SQ20B [3]; in assay [5]; in [8]) was inactive. For the same molecule, on mTORC1 (Homo sapiens) [4], the inhibition entry is “Dose-dependent effect”. Moreover, the result in assay [6] was Active. In addition, at mTORC1 (Homo sapiens) [7], the inhibition entry was “Active”.

What is called IC50 is the concentration that gives 50% inhibition. Turning to `Oc1ccc2oc(Cc3ccccc3)cc2c1CN1CCC(O)CC1`, the IC50 in the assay on SQ20B [9] came out at 13 µM.

`CN(CCO)Cc1c(O)ccc2oc(Cc3ccccc3)cc12` had an IC50 with SQ20B [9] of 30 µM.

In turn, `CN(Cc1c(O)ccc2oc(Cc3ccccc3)cc12)C1CCCCC1` displayed a concentration for half-maximal inhibition (IC50) in the assay with SQ20B [9] of 12 µM.

`OCCOCCN1CCN(Cc2c(O)ccc3oc(Cc4ccccc4)cc23)CC1` came in with an IC50 in the assay with SQ20B [9] of 21 µM.

Turning to `Oc1ccc2oc(C(O)c3ccccc3)cc2c1CN1CCC(N2CCCCC2)CC1` (stereo not given), the IC50 with SQ20B [9] turned out to be 13 µM.

As to `NC(=O)C1CCN(Cc2c(O)ccc3oc(Cc4ccccc4)cc23)CC1`, the IC50 in the assay on SQ20B [9] was determined as 85 µM.

For the molecule `Oc1ccc2oc(Cc3ccccc3)cc2c1CN1CCC(N2CCCC2)CC1`, in the assay with SQ20B [9], inhibition was half-maximal at 3 µM (IC50). For the same molecule, the inhibition entry on mTORC1 (Homo sapiens) [4] was “Dose-dependent effect”.

For `Oc1ccc2oc(Cc3ccccc3)cc2c1CN1CCN(Cc2ccccc2)CC1`, the IC50 in the assay on SQ20B [9] is 36 µM.

`O=C(NCCOCCO)C1CCN(C2CCN(Cc3c(O)ccc4oc(Cc5ccccc5)cc34)CC2)CC1`: in the assay on SQ20B [9], the IC50 turned out to be 14 µM.

In the assay on SQ20B [9], `Oc1ccc2oc(Cc3ccccc3)cc2c1CN1CCOCC1` gave an IC50 of 6.5 µM.

Turning to `Oc1ccc2oc(Cc3ccccc3)cc2c1CN1CCCC(O)C1` (stereo not given), the midpoint of inhibition in the assay on SQ20B [9], the IC50, lay at 11 µM.

In turn, `CON(C)Cc1c(O)ccc2oc(Cc3ccccc3)cc12` displayed an IC50 in the assay on SQ20B [9] of 40 µM.

`CN(C)Cc1c(O)ccc2oc(Cc3ccccc3)cc12`: the IC50 came out at 40 µM with HOP-92; 10 µM in assay [10]; 20 µM in assay [11]; 33 µM in the assay on SQ20B [9]; 40 µM with HCC 2998.

Take `CO[C@H]1C[C@@H]2CC[C@@H](C)[C@@](O)(O2)C(=O)C(=O)N2CCCC[C@H]2C(=O)O[C@H]([C@H](C)C[C@@H]2CC[C@@H](OCCO)[C@H](OC)C2)CC(=O)[C@H](C)/C=C(\C)[C@@H](O)[C@@H](OC)C(=O)[C@H](C)C[C@H](C)/C=C/C=C/C=C/1C` [EVEROLIMUS]: the half-inhibitory concentration (IC50) worked out at 8.7 µM in [12]; 8 µM in the assay with DU-145; 16 µM in the assay with OVCAR-3; 12 µM in the assay with HCT-116; 14 µM in the assay on CAKI-1; 5.5 µM in the assay with SQ20B [9]. The IC50 in the assay on HOP-62 stood at 19 µM; in assay [13], 12 µM; in the assay with HT-29, 15 µM; with COLO 205, 20 µM.

As for `Oc1ccc2oc(Cc3ccccc3)cc2c1CN1CCC(N2CCCCC2)CC1`, the IC50 was 3.7 µM in assay [12]; 20 µM in the assay on DU-145; 19 µM with OVCAR-3; 12 µM in the assay on HCT-116; 6.9 µM in the assay with CAKI-1; 3 µM in the assay on SQ20B [9]. Also, the IC50 turned out to be 11 µM with HOP-62, 11 µM in assay [13], 5.1 µM with HT-29 and 3.1 µM with COLO 205.

In the assay on SQ20B [9], `CN1CCN(Cc2c(O)ccc3oc(Cc4ccccc4)cc23)CC1` gave an IC50 of 18 µM.

Consider `Oc1ccc2oc(Cc3ccccc3)cc2c1CN1CCC(c2ccccc2)CC1`, for which the IC50 in the assay with SQ20B [9] was > 200 µM.

Regarding `CCN(CC)Cc1c(O)ccc2oc(Cc3ccccc3)cc12`, the IC50 with SQ20B [9] worked out at 12 µM.

With `OCCN(Cc1c(O)ccc2oc(Cc3ccccc3)cc12)C1CCCCC1`, 27 µM corresponded to half-maximal inhibition with SQ20B [9] (IC50).

Turning to `Oc1ccc2oc(Cc3ccccc3)cc2c1CN1CCc2ccccc2C1`, the IC50 in the assay with SQ20B [9] was 16 µM.

On to `O=C(c1ccccc1)c1cc2c(CN3CCC(N4CCCCC4)CC3)c(O)ccc2o1`, for which, in the assay on SQ20B [9], 17 µM corresponded to half-maximal inhibition (IC50).

For the molecule `COc1cccc2cc(-c3nc([C@H]4CC[C@H](C(=O)O)CC4)n4ncnc(N)c34)[nH]c12` [OSI-027], the IC50 turned out to be 5.8 µM in assay [12]; 4.1 µM in the assay on DU-145; 8.1 µM with OVCAR-3; 5.6 µM with HCT-116; 1.9 µM in the assay with CAKI-1; 1.3 µM with SQ20B [9]. Also, the IC50 is 41 µM in the assay with HOP-62, 3.2 µM in [13], 55 µM in the assay on HT-29 and 5.8 µM with COLO 205.

On to `CN(Cc1ccccc1)Cc1c(O)ccc2oc(Cc3ccccc3)cc12`, for which, in the assay on SQ20B [9], the IC50 came to 12 µM.

For the molecule `O=CN1CCN(Cc2c(O)ccc3oc(Cc4ccccc4)cc23)CC1`, it took 49 µM to reach half-maximal inhibition in the assay on SQ20B [9] (IC50).

As to `OCCN(CCO)Cc1c(O)ccc2oc(Cc3ccccc3)cc12`, the 50% inhibitory concentration (IC50) in the assay with SQ20B [9] is > 200 µM.

On to `Oc1ccc2oc(-c3ccccc3)cc2c1CN1CCC(N2CCCCC2)CC1`, for which the IC50 stood at 18 µM in [12]; 13 µM with DU-145; 22 µM with OVCAR-3; 57 µM in the assay with HCT-116; 26 µM with CAKI-1; 2.8 µM in the assay with SQ20B [9]. For the same molecule, the IC50 stood at 54 µM in the assay with HOP-62, 42 µM in assay [13], 45 µM with HT-29 and 6.3 µM in the assay on COLO 205.
